Test results: ChEMBL document CHEMBL1681705, “Optimisation of ITK inhibitors through successive iterative design cycles” (Bioorg Med Chem Lett, 2011)

Assays:
[1] = Inhibition of ROCK1 at 1 uM
[2] = molecular target: Serine/threonine-protein kinase PAK 2 (Homo sapiens) (UniProt Q13177); assay: Inhibition of PAK2 at 0.1 uM; values are per cent of control
[3] = molecular target: Fibroblast growth factor receptor 4 (Homo sapiens) (UniProt P22455); assay: Inhibition of FGFR4 at 0.1 uM; values are per cent of control
Fibroblast growth factor receptor 4 (Homo sapiens), sequence (P22455 22-802 limits assumed): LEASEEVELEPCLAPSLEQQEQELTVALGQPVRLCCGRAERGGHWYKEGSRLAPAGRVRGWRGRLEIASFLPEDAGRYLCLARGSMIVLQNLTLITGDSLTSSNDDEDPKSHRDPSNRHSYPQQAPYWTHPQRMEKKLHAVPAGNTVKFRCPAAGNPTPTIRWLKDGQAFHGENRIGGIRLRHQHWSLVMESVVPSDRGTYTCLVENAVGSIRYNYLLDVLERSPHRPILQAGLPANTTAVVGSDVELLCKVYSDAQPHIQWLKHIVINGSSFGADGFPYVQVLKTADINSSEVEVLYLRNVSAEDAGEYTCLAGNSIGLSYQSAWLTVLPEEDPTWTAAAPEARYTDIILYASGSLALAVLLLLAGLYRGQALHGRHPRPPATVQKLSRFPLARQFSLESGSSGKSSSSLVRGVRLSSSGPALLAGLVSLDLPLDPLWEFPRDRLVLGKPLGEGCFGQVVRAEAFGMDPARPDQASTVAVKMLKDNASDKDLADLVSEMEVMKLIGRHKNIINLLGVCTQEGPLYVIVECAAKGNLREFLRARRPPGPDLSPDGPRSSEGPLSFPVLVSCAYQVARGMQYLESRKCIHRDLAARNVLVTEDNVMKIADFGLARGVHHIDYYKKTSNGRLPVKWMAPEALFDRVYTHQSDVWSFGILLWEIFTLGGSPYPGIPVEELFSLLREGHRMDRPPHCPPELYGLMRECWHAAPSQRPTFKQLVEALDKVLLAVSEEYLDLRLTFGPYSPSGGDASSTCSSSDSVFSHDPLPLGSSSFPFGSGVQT

[4] = molecular target: T1, Ephrin type-B receptor 3 (Homo sapiens) (UniProt P54753); assay: Inhibition of EphB3 at 0.1 uM; values are per cent of control
T1 sequence (whole entry): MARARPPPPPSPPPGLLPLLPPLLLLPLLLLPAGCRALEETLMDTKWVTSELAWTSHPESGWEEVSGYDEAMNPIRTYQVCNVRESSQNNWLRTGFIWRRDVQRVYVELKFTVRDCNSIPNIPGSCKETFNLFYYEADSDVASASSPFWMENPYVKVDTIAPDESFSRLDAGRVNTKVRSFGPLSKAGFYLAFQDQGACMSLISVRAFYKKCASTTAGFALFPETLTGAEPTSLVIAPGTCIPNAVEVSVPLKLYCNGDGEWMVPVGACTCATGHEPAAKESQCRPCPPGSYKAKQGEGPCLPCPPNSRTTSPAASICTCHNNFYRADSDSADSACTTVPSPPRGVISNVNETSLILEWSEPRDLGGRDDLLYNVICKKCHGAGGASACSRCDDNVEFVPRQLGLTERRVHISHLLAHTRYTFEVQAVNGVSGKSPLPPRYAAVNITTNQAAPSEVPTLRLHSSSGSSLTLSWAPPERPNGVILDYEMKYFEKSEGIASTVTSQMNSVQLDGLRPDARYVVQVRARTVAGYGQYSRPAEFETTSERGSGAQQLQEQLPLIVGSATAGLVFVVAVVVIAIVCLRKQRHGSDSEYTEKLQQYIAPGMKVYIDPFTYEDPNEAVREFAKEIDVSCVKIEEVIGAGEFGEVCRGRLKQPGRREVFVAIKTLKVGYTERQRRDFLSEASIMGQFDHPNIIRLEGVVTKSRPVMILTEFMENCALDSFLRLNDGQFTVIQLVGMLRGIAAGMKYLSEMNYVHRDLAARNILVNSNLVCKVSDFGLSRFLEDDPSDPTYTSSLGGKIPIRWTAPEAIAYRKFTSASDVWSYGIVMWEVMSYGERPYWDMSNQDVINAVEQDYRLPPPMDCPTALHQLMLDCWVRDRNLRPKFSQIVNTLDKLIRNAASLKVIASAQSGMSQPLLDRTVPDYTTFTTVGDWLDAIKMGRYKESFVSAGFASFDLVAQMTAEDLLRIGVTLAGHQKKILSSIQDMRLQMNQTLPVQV

[5] = molecular target: Protein kinase C alpha type (Homo sapiens) (UniProt P17252); assay: Inhibition of PKCalpha at 1 uM; values are per cent of control
Mus musculus [6] = assay: Antiinflammatory activity in BALB/c mouse assessed as inhibition of monoclonal anti-CD3-induced IL-2 production at 10 mg/kg, po administered 1 hr before monoclonal anti-CD3 challenge measured after 2 hrs by ELISA relative to control; type: functional
Procedure, shortened: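 Female BALB/c mice (~20 g) dosed orally at 10 mg/kg, 1 h before iv anti-CD3 monoclonal antibody (clone 145-2C11, 10 µg/kg). Vehicle (saline) plus antibody group served as positive control. Plasma IL-2 determined from heart-puncture blood 2 h after stimulation, under anaesthesia. Inhibition expressed relative to vehicle; n = 8 mice/group.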

Mus musculus [7] = assay: Antiinflammatory activity in iv dosed BALB/c mouse assessed as inhibition of monoclonal anti-CD3-induced IL-2 production administered 10 min before monoclonal anti-CD3 challenge measured after 2 hrs by ELISA
[8] = Solubility of the compound; type: physicochemical
Mus musculus [9] = assay: Antiinflammatory activity in BALB/c mouse assessed as inhibition of monoclonal anti-CD3-induced IL-2 production at 10 mg/kg, iv administered 10 min before monoclonal anti-CD3 challenge measured after 2 hrs by ELISA; settings: BLD = below limit of detection

Serine/threonine-protein kinase PAK 2 (Homo sapiens), sequence (Q13177 whole entry): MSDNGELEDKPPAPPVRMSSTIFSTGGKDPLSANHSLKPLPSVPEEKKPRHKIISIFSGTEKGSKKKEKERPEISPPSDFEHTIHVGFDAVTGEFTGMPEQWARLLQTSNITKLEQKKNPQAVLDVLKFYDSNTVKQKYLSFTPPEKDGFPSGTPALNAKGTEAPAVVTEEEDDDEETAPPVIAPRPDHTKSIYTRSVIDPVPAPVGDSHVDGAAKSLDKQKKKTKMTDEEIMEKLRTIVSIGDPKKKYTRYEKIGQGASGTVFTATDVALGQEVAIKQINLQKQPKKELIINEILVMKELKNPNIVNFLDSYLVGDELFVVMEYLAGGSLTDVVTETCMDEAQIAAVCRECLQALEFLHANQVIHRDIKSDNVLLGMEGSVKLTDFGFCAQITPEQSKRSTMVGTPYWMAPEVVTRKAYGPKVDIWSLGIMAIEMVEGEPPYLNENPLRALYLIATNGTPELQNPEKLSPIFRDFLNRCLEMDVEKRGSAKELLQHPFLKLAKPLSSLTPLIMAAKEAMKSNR

Row | Compound | inhibition [1] | residual activity [2] | residual activity [3] | residual activity [4] | residual activity [5] | inhibition in vivo at 10 mg/kg (Mus musculus [6]) | ED50 (Mus musculus [7]) | inhibition (Mus musculus [7]) | solubility [8] | inhibition (Mus musculus [9])
1 | Cc1ccc2cc(-c3n[nH]c4ccc(NC5CCN(Cc6ccccc6)CC5)cc34)[nH]c2c1 | 45% | 93% | 65% | 127% | 36% | – | – | – | – | –
2 | Cc1ccc2cc(-c3n[nH]c4ccc(NC5CCNC5)cc34)[nH]c2c1 (configuration not stated) | – | – | 63% | – | 27% | > 80% | 2.1 mg/kg | Dose-dependent effect | soluble | BLD
